Data published in ChEMBL document CHEMBL1944548, “Discovery of kinase spectrum selective macrocycle (16E)-14-methyl-20-oxa-5,7,14,26-tetraazatetracyclo[19.3.1.1(2,6).1(8,12)]heptacosa-1(25),2(26),3,5,8(27),9,11,16,21,23-decaene (SB1317/TG02), a potent inhibitor of cyclin dependent kinases (CDKs), Janus kinase 2 (JAK2), and fms-like tyrosine …” (J Med Chem, 2012).
≈ marks a conversion by molar mass, not a printed value.

Experiments:
[1] = molecular target: T1, Receptor-type tyrosine-protein kinase FLT3 (Homo sapiens, UniProt P36888); test: Inhibition of recombinant Flt3 using poly(Glu,Tyr) as substrate after 2 hrs by luminescence assay
T1 sequence (P36888 whole entry): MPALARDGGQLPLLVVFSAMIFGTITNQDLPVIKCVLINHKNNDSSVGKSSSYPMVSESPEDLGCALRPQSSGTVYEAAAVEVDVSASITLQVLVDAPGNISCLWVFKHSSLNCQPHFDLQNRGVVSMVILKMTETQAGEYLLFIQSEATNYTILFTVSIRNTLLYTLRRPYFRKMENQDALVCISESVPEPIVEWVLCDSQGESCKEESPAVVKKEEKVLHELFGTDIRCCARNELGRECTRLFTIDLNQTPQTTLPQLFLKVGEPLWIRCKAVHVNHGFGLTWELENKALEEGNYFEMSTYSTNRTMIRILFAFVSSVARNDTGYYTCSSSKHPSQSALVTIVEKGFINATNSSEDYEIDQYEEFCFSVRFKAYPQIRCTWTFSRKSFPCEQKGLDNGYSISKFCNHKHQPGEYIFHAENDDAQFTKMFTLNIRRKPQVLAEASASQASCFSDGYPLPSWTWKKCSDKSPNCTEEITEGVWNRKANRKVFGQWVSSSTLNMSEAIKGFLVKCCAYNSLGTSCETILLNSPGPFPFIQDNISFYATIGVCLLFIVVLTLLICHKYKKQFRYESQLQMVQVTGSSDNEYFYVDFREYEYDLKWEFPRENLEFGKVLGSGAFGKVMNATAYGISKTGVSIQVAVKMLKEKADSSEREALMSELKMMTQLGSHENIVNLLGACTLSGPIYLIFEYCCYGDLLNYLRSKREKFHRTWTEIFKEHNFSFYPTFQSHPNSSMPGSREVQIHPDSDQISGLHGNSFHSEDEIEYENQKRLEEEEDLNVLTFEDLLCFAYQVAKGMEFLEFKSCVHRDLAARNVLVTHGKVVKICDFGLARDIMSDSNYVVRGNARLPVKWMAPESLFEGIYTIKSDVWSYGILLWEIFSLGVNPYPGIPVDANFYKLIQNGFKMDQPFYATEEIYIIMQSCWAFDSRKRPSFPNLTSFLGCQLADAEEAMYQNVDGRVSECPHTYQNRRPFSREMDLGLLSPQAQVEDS

[2] = molecular target: Tyrosine-protein kinase JAK2 (Homo sapiens, UniProt O60674); test: Inhibition of recombinant JAK2 using poly(Glu,Ala,Tyr) as substrate after 2 hrs by luminescence assay
[3] = molecular target: Cyclin-dependent kinase 2/cyclin A (Homo sapiens, UniProt P24941); test: Inhibition of recombinant Cdk2/cyclin A using RbING as substrate after 2 hrs by luminescence assay; assay type: protein-complex assay
[4] = Solubility of the compound in PBS buffer at 250 uM at pH 7 by UV spectrophotometry; assay type: physicochemical
[5] = Oral bioavailability in nude mouse at 50 mg/kg; assay type: ADME, organism-based; conditions: in vivo
HL-60 = test: Antiproliferative activity against human HL60 cells after 48 hrs; assay type: functional, cell-based; conditions: HL-60, 48 h
HCT-116 = test: Antiproliferative activity against human HCT116 cells after 48 hrs; assay type: functional, cell-based; conditions: HCT-116, 48 h
[6] = Half life in human liver microsomes at 5 uM by LC-MS/MS analysis; assay type: ADME, Microsome
How it was run: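 5 μM with mouse, rat, dog or human liver microsomes (~0.87 mg/mL), 50 mM potassium phosphate pH 7.4, NADPH regeneration system, 37 °C.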

Sequence of Tyrosine-protein kinase JAK2 (O60674 whole entry): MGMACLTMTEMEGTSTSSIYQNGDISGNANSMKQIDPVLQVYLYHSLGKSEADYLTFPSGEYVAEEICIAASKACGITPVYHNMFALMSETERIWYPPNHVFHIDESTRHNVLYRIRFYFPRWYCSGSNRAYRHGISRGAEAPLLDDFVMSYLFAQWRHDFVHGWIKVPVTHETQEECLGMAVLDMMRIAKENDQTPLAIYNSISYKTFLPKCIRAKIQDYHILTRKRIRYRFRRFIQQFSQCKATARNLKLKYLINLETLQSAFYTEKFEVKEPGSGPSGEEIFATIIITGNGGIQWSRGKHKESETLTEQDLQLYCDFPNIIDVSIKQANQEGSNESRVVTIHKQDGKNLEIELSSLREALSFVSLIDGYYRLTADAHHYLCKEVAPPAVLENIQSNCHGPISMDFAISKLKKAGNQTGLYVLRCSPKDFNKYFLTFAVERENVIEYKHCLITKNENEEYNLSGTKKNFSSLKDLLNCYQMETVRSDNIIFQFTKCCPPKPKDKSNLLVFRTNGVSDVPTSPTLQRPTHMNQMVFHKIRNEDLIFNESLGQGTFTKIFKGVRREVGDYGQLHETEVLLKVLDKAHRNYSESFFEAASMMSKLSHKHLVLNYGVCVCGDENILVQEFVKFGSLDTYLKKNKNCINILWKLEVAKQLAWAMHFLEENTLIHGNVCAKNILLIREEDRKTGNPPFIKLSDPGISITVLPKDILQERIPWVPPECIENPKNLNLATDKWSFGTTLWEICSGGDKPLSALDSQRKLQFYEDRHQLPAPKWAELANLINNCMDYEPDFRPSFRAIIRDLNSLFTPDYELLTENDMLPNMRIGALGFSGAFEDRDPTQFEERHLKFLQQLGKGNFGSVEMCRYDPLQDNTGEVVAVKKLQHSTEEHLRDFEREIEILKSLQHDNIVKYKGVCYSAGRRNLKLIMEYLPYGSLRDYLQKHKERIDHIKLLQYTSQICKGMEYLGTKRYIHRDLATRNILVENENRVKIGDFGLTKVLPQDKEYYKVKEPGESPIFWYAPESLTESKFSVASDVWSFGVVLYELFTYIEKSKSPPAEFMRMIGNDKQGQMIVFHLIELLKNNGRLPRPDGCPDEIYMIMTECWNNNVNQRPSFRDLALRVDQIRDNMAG

IC50 [1] [nM]	IC50 [2] [nM]	IC50 [3] [nM]	solubility at 250 µM [4] [µg/mL]	bioavailability [5] [%]	IC50 (HL-60) [nM]	IC50 (HCT-116) [nM]	half-life at 5 µM [6] [min]	SMILES
19	50	8	–	–	–	–	–	CN1C/C=C/CCOc2cccc(c2)-c2ccnc(n2)Nc2cc(cc(NC(=O)C(F)(F)F)c2)C1
93	110	170	–	–	–	–	–	CCS(=O)(=O)CCOc1ccc2cc1CN(C)C/C=C/CCOc1cccc(c1)-c1ccnc(n1)N2
1020	1750	2600	–	–	–	–	–	O=C1CC/C=C\COc2cccc(c2)-c2ccnc(n2)Nc2cccc(c2)N1
30	48	300	150 (≈ 308 µM)	5	–	–	–	CCN(CC)CCOc1ccc2cc1CN(C)C/C=C/CCOc1cccc(c1)-c1ccnc(n1)N2
110	–	21	–	–	–	–	–	C1=C/CNCc2cccc(c2)Nc2nccc(n2)-c2cccc(c2)OCC/1
29	150	310	–	–	–	–	–	N#CCN1C/C=C/CCOc2cccc(c2)-c2ccnc(n2)Nc2ccc(OCCN3CCCC3)c(c2)C1
440	100	22	–	–	–	–	–	CCS(=O)(=O)c1ccc2cc1CN(C)C/C=C/CCOc1cccc(c1)-c1ccnc(n1)N2
310	510	2300	–	–	–	–	–	COc1ccc2cc1OCC/C=C/CN(C)Cc1cccc(c1)Nc1nccc-2n1
45	62	260	146 (≈ 292 µM)	–	–	–	–	CN1C/C=C/CCOc2cccc(c2)-c2ccnc(n2)Nc2ccc(OCCN3CCCCC3)c(c2)C1
> 10000	> 10000	> 10000	–	–	–	–	–	CN1C/C=C/CCOc2cccc(c2)-c2cc(N3CCCC3)nc(n2)Nc2cccc(c2)C1
77	82	24	–	–	–	–	–	CN1C/C=C/CCOc2cccc(c2)-c2ccnc(n2)Nc2ccc(Cl)c(c2)C1
490	1600	410	–	–	–	–	–	COCCN1C/C=C/CCOc2cccc(c2)-c2ccnc(n2)Nc2cccc(c2)C1
19	50	7	–	–	–	–	–	CN1C/C=C/CCOc2cccc(c2)-c2ccnc(n2)Nc2cc(N)cc(c2)C1
42	90	–	–	–	–	–	–	C1=C/CN(C2CC2)Cc2cccc(c2)Nc2nccc(n2)-c2cccc(c2)OCC/1
98	210	6700	–	–	–	–	–	COc1cc2cc(c1OCCN1CCCC1)CN(C)C/C=C/CCOc1cccc(c1)-c1ccnc(n1)N2
2750	> 10000	4600	–	–	–	–	–	CN1C/C=C/CC(=O)Nc2cccc(c2)-c2ccnc(n2)Nc2cccc(c2)C1
110	220	> 10000	–	–	–	–	–	FC(F)(F)CN1C/C=C/CCOc2cccc(c2)-c2ccnc(n2)Nc2ccc(OCCN3CCCC3)c(c2)C1
190	1500	200	–	–	–	–	–	CC(C)CN1C/C=C/CCOc2cccc(c2)-c2ccnc(n2)Nc2cccc(c2)C1
40	120	300	154 (≈ 307 µM)	–	–	–	–	CN1C/C=C/CCOc2cccc(c2)-c2ccnc(n2)Nc2ccc(OCCN3CCOCC3)c(c2)C1
35	56	250	150 (≈ 309 µM)	–	–	–	–	CN1C/C=C/CCOc2cccc(c2)-c2ccnc(n2)Nc2ccc(OCCN3CCCC3)c(c2)C1

IC50 [1] [nM]	IC50 [2] [nM]	IC50 [3] [nM]	solubility at 250 µM [4] [µg/mL]	bioavailability [5] [%]	IC50 (HL-60) [nM]	IC50 (HCT-116) [nM]	half-life at 5 µM [6] [min]	SMILES
160	150	57	–	–	–	–	–	CN1C/C=C/CCOc2cccc(c2)-c2ccnc(n2)Nc2ccc(OC(F)(F)F)c(c2)C1
270	1500	94	–	–	–	–	–	C1=C/CN(CC2CC2)Cc2cccc(c2)Nc2nccc(n2)-c2cccc(c2)OCC/1
140	–	530	105 (≈ 230 µM)	–	–	–	–	CC(C)NCC(=O)N1C/C=C/CCOc2cccc(c2)-c2ccnc(n2)Nc2cccc(c2)C1
71	49	74	147 (≈ 321 µM)	–	76	410	21	CN1C/C=C/CCOc2cccc(c2)-c2ccnc(n2)Nc2ccc(N3CCOCC3)c(c2)C1
37	44	87	–	–	–	–	–	CN1C/C=C/CCOc2cccc(c2)-c2ccnc(n2)Nc2cc(cc(NC(=O)N3CCOCC3)c2)C1
> 10000	> 10000	> 10000	–	–	–	–	–	CC(C)(C)CN1C/C=C/CCOc2cccc(c2)-c2ccnc(n2)Nc2cccc(c2)C1
350	–	100	–	–	–	–	–	OCCN1C/C=C/CCOc2cccc(c2)-c2ccnc(n2)Nc2cccc(c2)C1
150	140	390	–	–	–	–	–	CN1C/C=C/CCOc2cccc(c2)-c2ccnc(n2)Nc2ccc(OCC(=O)N3CCCC3)c(c2)C1
250	220	900	–	–	–	–	–	CN1CCN(CCOc2ccc3cc2CN(C)C/C=C/CCOc2cccc(c2)-c2ccnc(n2)N3)CC1
2900	3300	150	–	–	–	–	–	C1=C/CNc2cccc(c2)Nc2nccc(n2)-c2cccc(c2)OCC/1
210	1700	660	–	–	–	–	–	CN1C/C=C/COCc2cccc(c2)-c2ccnc(n2)Nc2cccc(c2)C1
1450	1350	480	–	–	–	–	–	C1=C/CN(Cc2ccccn2)Cc2cccc(c2)Nc2nccc(n2)-c2cccc(c2)OCC/1
66	280	77	–	–	–	–	–	COc1ccc2cc1CN(C)C/C=C/CCOc1cccc(c1)-c1ccnc(n1)N2
25	62	110	–	–	–	–	–	COCCOc1ccc2cc1CN(C)C/C=C/CCOc1cccc(c1)-c1ccnc(n1)N2
1700	> 10000	4700	–	–	–	–	–	Cc1cc2nc(n1)Nc1cccc(c1)CN(C)C/C=C/CCOc1cccc-2c1
> 10000	> 10000	> 10000	–	–	–	–	–	O=C(N1C/C=C/CCOc2cccc(c2)-c2ccnc(n2)Nc2cccc(c2)C1)C(F)(F)F
> 10000	> 10000	> 10000	–	–	–	–	–	CN1C/C=C/CNC(=O)c2cccc(c2)-c2ccnc(n2)Nc2cccc(c2)C1
310	230	99	–	–	–	–	–	CN1C/C=C/COCc2cccc(c2)Nc2nccc(n2)-c2cccc(c2)C1
22	160	9	–	–	–	–	–	CN1C/C=C/CCOc2cc(F)cc(c2)-c2ccnc(n2)Nc2cccc(c2)C1
